Results reported in ChEMBL document CHEMBL1157464, “1-[(3-Aryloxy-3-aryl)propyl]-1H-imidazoles, new imidazoles with potent activity against Candida albicans and dermatophytes. Synthesis, structure-activity relationship, and molecular modeling studies” (J Med Chem, 2008).
Values after ≈ are worked out from the molar mass of the structure shown.

Test system: Candida parapsilosis
Assay: Antifungal activity against Candida parapsilosis ATCC 22019 at 35 degC after 48 hrs by broth microdilution test
Format: functional
Conditions: Lodderomyces parapsilosis, ATCC 22019, 48 h; read-out: MFC
In short: (§1)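 Broth microdilution per NCCLS M27-A2. Stocks in 100% DMSO, diluted in RPMI 1640 with 0.165 M MOPS at pH 7.0; final range 0.25–128 µg/mL. Inoculum 1000–5000 cells/mL from SDA subcultures. […] C. parapsilosis ATCC22019 served as QC strain.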

| Compound | MFC |
| --- | --- |
| CCc1ccc(OC(CCn2ccnc2)c2ccc(C)cc2)cc1 (centres undefined) | 8 µg/mL (≈ 25 µM) |
| Cc1ccc(C(CCn2ccnc2)Oc2cc(Cl)cc(Cl)c2)cc1 (centres undefined) | 8 µg/mL (≈ 22.1 µM) |
| Clc1ccc(C(CCn2ccnc2)Oc2ccccc2Cl)cc1 (centres undefined) | 32 µg/mL (≈ 92.2 µM) |
| Cc1ccc(OC(CCn2ccnc2)c2ccccc2)cc1 (racemic) | 16 µg/mL (≈ 54.7 µM) |

Same assay, conditions: Lodderomyces parapsilosis, ATCC 22019, 48 h; read-out: MIC

| MIC | Compound |
| --- | --- |
| 4 µg/mL (≈ 12.5 µM) | CCc1ccc(OC(CCn2ccnc2)c2ccc(C)cc2)cc1 (centres undefined) |
| 1 µg/mL (≈ 2.77 µM) | Cc1ccc(C(CCn2ccnc2)Oc2cc(Cl)cc(Cl)c2)cc1 (centres undefined) |
| 2 µg/mL (≈ 6.84 µM) | Cc1ccc(OC(CCn2ccnc2)c2ccccc2)cc1 (racemic) |

| Compound | MIC |
| --- | --- |
| Clc1ccc(C(CCn2ccnc2)Oc2ccccc2Cl)cc1 (centres undefined) | 4 µg/mL (≈ 11.5 µM) |

Test system: Arthrodermataceae
Assay: Antifungal activity against dermatophytes at 28 degC after 5 days by broth microdilution test
Conditions: not given

| Compound | MFC90 |
| --- | --- |
| Cc1ccc(C(CCn2ccnc2)Oc2cc(Cl)cc(Cl)c2)cc1 (centres undefined) | 16 µg/mL (≈ 44.3 µM) |
| Cc1ccc(OC(CCn2ccnc2)c2ccccc2)cc1 (racemic) | 32 µg/mL (≈ 109 µM) |

Same assay, conditions: Arthrodermataceae

| Compound | MFC |
| --- | --- |
| Cc1ccc(C(CCn2ccnc2)Oc2cc(Cl)cc(Cl)c2)cc1 (centres undefined) | 14.4 µg/mL (≈ 39.9 µM) |
| Cc1ccc(OC(CCn2ccnc2)c2ccccc2)cc1 (racemic) | 28.8 µg/mL (≈ 98.5 µM) |

Test system: Candida albicans
Assay: Antifungal activity against fluconazole-resistant Candida albicans isolated from oropharyngeal or vaginal disease patient after 48 hrs by broth microdilution test
Format: functional
Conditions: not given

| Compound | MIC |
| --- | --- |
| Clc1ccc(C(CCn2ccnc2)Oc2ccccc2Cl)cc1 (centres undefined) | 8 µg/mL (≈ 23 µM) |

Test system: Arthrodermataceae
Assay: Antifungal activity against dermatophytes at 28 degC after 7 days by broth microdilution test
Format: functional
Conditions: 168 h
In short: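 Ten clinical isolates (two M. canis, five M. gypseum, three T. mentagrophytes) tested by NCCLS M38-A broth microdilution in MOPS-buffered RPMI 1640, pH 7.0, over 0.25–128 µg/mL. Conidial/hyphal suspension from PDA slants (28 °C, 7 days) adjusted to 65–70% transmittance at OD530, then diluted 1:50.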

| MIC | MIC50 | MIC90 | Compound |
| --- | --- | --- | --- |
| 5.6 µg/mL (≈ 15.5 µM) | 4 µg/mL (≈ 11.1 µM) | 8 µg/mL (≈ 22.1 µM) | Cc1ccc(C(CCn2ccnc2)Oc2cc(Cl)cc(Cl)c2)cc1 (centres undefined) |
| 17.2 µg/mL (≈ 58.8 µM) | 16 µg/mL (≈ 54.7 µM) | 32 µg/mL (≈ 109 µM) | Cc1ccc(OC(CCn2ccnc2)c2ccccc2)cc1 (racemic) |

Test system: Candida albicans
Assay: Antifungal activity against Candida albicans ATCC 10261 at 35 degC after 48 to 96 hrs by broth microdilution test
Format: functional
Conditions: not given
In short: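 Minimal fungicidal concentration for Candida. […] MFC is the lowest concentration allowing fewer than two colonies (99% killing).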

| Compound | MFC50 | MFC90 | MFC |
| --- | --- | --- | --- |
| CCc1ccc(OC(CCn2ccnc2)c2ccc(C)cc2)cc1 (centres undefined) | 32 µg/mL (≈ 99.9 µM) | 32 µg/mL (≈ 99.9 µM) |  |
| Cc1ccc(C(CCn2ccnc2)Oc2cc(Cl)cc(Cl)c2)cc1 (centres undefined) | 16 µg/mL (≈ 44.3 µM) | 64 µg/mL (≈ 177 µM) |  |
| Clc1ccc(C(CCn2ccnc2)Oc2ccccc2Cl)cc1 (centres undefined) | 32 µg/mL (≈ 92.2 µM) | 32 µg/mL (≈ 92.2 µM) |  |
| Cc1ccc(OC(CCn2ccnc2)c2ccccc2)cc1 (racemic) | 16 µg/mL (≈ 54.7 µM) | 16 µg/mL (≈ 54.7 µM) | 13.6 µg/mL (≈ 46.5 µM) |

Same assay, conditions: Candida albicans, ATCC 10261; read-out: MFC

| Compound | MFC |
| --- | --- |
| CCc1ccc(OC(CCn2ccnc2)c2ccc(C)cc2)cc1 (centres undefined) | 28 µg/mL (≈ 87.4 µM) |
| Cc1ccc(C(CCn2ccnc2)Oc2cc(Cl)cc(Cl)c2)cc1 (centres undefined) | 34.6 µg/mL (≈ 95.8 µM) |
| Clc1ccc(C(CCn2ccnc2)Oc2ccccc2Cl)cc1 (centres undefined) | 27 µg/mL (≈ 77.8 µM) |

Test system: Candida albicans
Assay: Antifungal activity against Candida albicans ATCC 10261 at 35 degC after 48 hrs by broth microdilution test
Format: functional
Conditions: not given
In short: as §1

| MIC | MIC90 | Compound |
| --- | --- | --- |
| 9.4 µg/mL (≈ 32.1 µM) | 16 µg/mL (≈ 54.7 µM) | Cc1ccc(OC(CCn2ccnc2)c2ccccc2)cc1 (racemic) |

Same assay, conditions: Candida albicans, ATCC 10261, 48 h; read-out: MIC

| MIC | Compound |
| --- | --- |
| 8.7 µg/mL (≈ 27.2 µM) | CCc1ccc(OC(CCn2ccnc2)c2ccc(C)cc2)cc1 (centres undefined) |
| 11.9 µg/mL (≈ 32.9 µM) | Cc1ccc(C(CCn2ccnc2)Oc2cc(Cl)cc(Cl)c2)cc1 (centres undefined) |

| Compound | MIC |
| --- | --- |
| Clc1ccc(C(CCn2ccnc2)Oc2ccccc2Cl)cc1 (centres undefined) | 7.7 µg/mL (≈ 22.2 µM) |

Same assay, conditions: Candida albicans, ATCC 10261, 48 h; read-out: MIC50

| MIC50 | Compound |
| --- | --- |
| 4 µg/mL (≈ 12.5 µM) | CCc1ccc(OC(CCn2ccnc2)c2ccc(C)cc2)cc1 (centres undefined) |
| 16 µg/mL (≈ 44.3 µM) | Cc1ccc(C(CCn2ccnc2)Oc2cc(Cl)cc(Cl)c2)cc1 (centres undefined) |
| 8 µg/mL (≈ 27.4 µM) | Cc1ccc(OC(CCn2ccnc2)c2ccccc2)cc1 (racemic) |

| Compound | MIC50 |
| --- | --- |
| Clc1ccc(C(CCn2ccnc2)Oc2ccccc2Cl)cc1 (centres undefined) | 8 µg/mL (≈ 23 µM) |

Same assay, conditions: Candida albicans, ATCC 10261, 48 h; read-out: MIC90

| MIC90 | Compound |
| --- | --- |
| 16 µg/mL (≈ 49.9 µM) | CCc1ccc(OC(CCn2ccnc2)c2ccc(C)cc2)cc1 (centres undefined) |
| 16 µg/mL (≈ 44.3 µM) | Cc1ccc(C(CCn2ccnc2)Oc2cc(Cl)cc(Cl)c2)cc1 (centres undefined) |

| Compound | MIC90 |
| --- | --- |
| Clc1ccc(C(CCn2ccnc2)Oc2ccccc2Cl)cc1 (centres undefined) | 8 µg/mL (≈ 23 µM) |

Test system: Arthrodermataceae
Assay: Antifungal activity against dermatophytes at 28 degC after 48 to 96 hrs by broth microdilution test
Conditions: not given

| Compound | MFC50 |
| --- | --- |
| Cc1ccc(C(CCn2ccnc2)Oc2cc(Cl)cc(Cl)c2)cc1 (centres undefined) | 16 µg/mL (≈ 44.3 µM) |
| Cc1ccc(OC(CCn2ccnc2)c2ccccc2)cc1 (racemic) | 32 µg/mL (≈ 109 µM) |

Test system: not listed separately
Assay: Cytotoxicity against human U937 cells assessed as reduction of cell viability after 24 hrs by MTT assay
Format: cell-based, U-937
Conditions: not given
In short: (§2)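 U937 and K562 cells, from ATCC, plated at 5 × 10^4/mL in phenol-red-free RPMI-1640 with 20% FBS and penicillin/streptomycin. Compounds added 2 h later at 25–100 µg/mL, then 24 h at 37 °C. MTT at 1 mg/mL for 3 h, formazan dissolved in isopropanol with 0.1 N HCl, absorbance read at 570 nm. CC50 is the concentration reducing viability by 50% versus the drug-free control.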

| Compound | CC50 at 24 h |
| --- | --- |
| CCc1ccc(OC(CCn2ccnc2)c2ccc(C)cc2)cc1 (centres undefined) | 152 µM |
| Cc1ccc(C(CCn2ccnc2)Oc2cc(Cl)cc(Cl)c2)cc1 (centres undefined) | 160 µM |
| Clc1ccc(C(CCn2ccnc2)Oc2ccccc2Cl)cc1 (centres undefined) | 209 µM |
| Cc1ccc(OC(CCn2ccnc2)c2ccccc2)cc1 (racemic) | 141 µM |

Test system: not listed separately
Assay: Cytotoxicity against human K562 cells after assessed as reduction of cell viability 24 hrs by MTT assay
Format: cell-based
Conditions: not given
In short: as §2

| Compound | CC50 at 24 h |
| --- | --- |
| CCc1ccc(OC(CCn2ccnc2)c2ccc(C)cc2)cc1 (centres undefined) | 136 µM |
| Cc1ccc(C(CCn2ccnc2)Oc2cc(Cl)cc(Cl)c2)cc1 (centres undefined) | 98 µM |
| Clc1ccc(C(CCn2ccnc2)Oc2ccccc2Cl)cc1 (centres undefined) | 205 µM |
| Cc1ccc(OC(CCn2ccnc2)c2ccccc2)cc1 (racemic) | 95.9 µM |

Test system: Candida albicans
Assay: Antifungal activity against fluconazole-sensitive Candida albicans Fe40 at 35 degC after 48 hrs by broth microdilution test
Format: functional
Conditions: not given
In short: as §1

| Compound | MIC |
| --- | --- |
| Clc1ccc(C(CCn2ccnc2)Oc2ccccc2Cl)cc1 (centres undefined) | 8 µg/mL (≈ 23 µM) |
